We go through 16 molecules from ChEMBL document CHEMBL1135704, “Design, synthesis, and evaluation of novel 2-substituted 3-hydroxypyridin-4-ones: structure-activity investigation of metalloenzyme inhibition by iron chelators” (J Med Chem, 2002).

Data set [1] is described as follows: Partition coefficient (logP). The format is physicochemical. As to conditions: octanol/water. In a few lines: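 Distribution coefficient D7.4 between 1-octanol and 50 mM MOPS pH 7.4 (mutually saturated). Ligand in aqueous phase at 0.5–1.5 absorbance near 280 nm; octanol added in aliquots, aqueous UV absorbance monitored continuously to equilibrium after each. D = [(A0−A1)/A1]·(Vw/Vo) per addition.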

Data set [2] in a line: Inhibitory activity against 5-lipoxygenase, by using soybean lipoxygenase spectrophotometric assay. Set-up: concentration or dose not given beside the values. As to conditions: concentration not given here. The gist of the method:
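Soybean lipoxygenase (10 000 units/mL stock in 0.2 M borate pH 9.0; final 500 units per 3.0 mL) preincubated 30 min at room temperature with chelator at 110 µM iron-binding equivalents or diluent; reaction started with linoleic acid in borate buffer. Linoleic hydroperoxide formation followed at 234 nm (ε 23600 M-1 cm-1); rate versus control gives % inhibition.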

Data set [3] is filed under the species Rattus norvegicus. Briefly: The compound was tested for % iron mobilization in Fe-Ferritin Loaded Rat model. The data set is classed as functional. The gist of the method: (§1)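 One hour later chelator given orally at 450 µmol/kg (controls: equal volume water); individual metabolic cages, food returned 1 h post-dose. Killed 24 h after labelling; liver and GI tract with contents and feces gamma-counted. Mean ± SD, n = 5.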

In data set [4] the test system is Rattus norvegicus. In words: The compound was tested in vivo for Iron Mobilization efficacy in Fe-Ferritin Loaded Rat model. The format is functional. In a few lines:
as §1

In turn, `CCCCc1c(O)c(=O)cc(C)n1C` registered a logP in data set [1] of 0.9. The molecule also showed an inhibition in data set [2] of 29.6%.
Take `CCc1c(O)c(=O)ccn1C`: the logP in data set [1] is -0.21. The same molecule came in with an inhibition in data set [2] of 48.5%.
The molecule `CCCCCn1ccc(=O)c(O)c1C` displayed an inhibition in data set [2] of 90%.
As to `CC(=O)NCCC(=O)NCc1c(O)c(=O)cc(C)n1C`, the logP in data set [1] was -1.7. The same molecule gave a Mobilization in data set [3] of 9.7%. In data set [4], the Efficacy worked out at 5.9%. For the same molecule, the inhibition in data set [2] came to 3.8%.
`CCn1ccc(=O)c(O)c1C` had an inhibition in data set [2] of 58.4%.
The same measure, in the same setting: the figure for `CCCCCCn1ccc(=O)c(O)c1C` is 93.2%.
`CCCc1c(O)c(=O)cc(C)n1C` returned a logP in data set [1] of 0.4. Also, the inhibition in data set [2] came to 30%.
The molecule `Cn1ccc(=O)c(O)c1` registered a logP in data set [1] of -0.6. Moreover, in data set [2], the inhibition was determined as 59.4%.
Turning to `CCC(=O)NCc1c(O)c(=O)cc(C)n1C`, the logP in data set [1] is -0.72. Moreover, the inhibition in data set [2] stood at 13.5%.
Regarding `CC(=O)NCc1c(O)c(=O)cc(C)n1C`, in data set [2], the inhibition came out at 18.5%.
Take `Cc1cc(=O)c(O)c(CNC(=O)C(C)C)n1C`: in data set [1], the logP was -0.35. Besides, the inhibition in data set [2] was 21%.
Take `CCCNC(=O)CCC(=O)NCc1c(O)c(=O)cc(C)n1C`: in data set [1], the logP was -0.701. This molecule also yielded a Mobilization in data set [3] of 23.3%. In data set [4], the Efficacy came to 19.4%. Moreover, the inhibition in data set [2] was found to be 2.1%.
As for `COCc1c(O)c(=O)cc(C)n1C`, the logP in data set [1] is -0.41. The inhibition in data set [2] is 14.8%.
In the case of `CCCCn1ccc(=O)c(O)c1C`, the inhibition in data set [2] came to 80%.
`Cc1c(O)c(=O)ccn1C` [DEFERIPRONE] had a Mobilization in data set [3] of 13.4%. In addition, the Efficacy in data set [4] is 9.5%. Further, the inhibition in data set [2] was 39.4%.
Consider `CCCCCCCCn1ccc(=O)c(O)c1C`, for which the inhibition in data set [2] was found to be 98.7%.
